Experimental data reported in paper PMC5551971 (ACS chemical biology, 2017).
Entries after “also recorded” stand apart in the source; their conditions may differ.

Key:
H322 cells [1] = experiment: Immunoblot analysis of γH2AX; format: cell-based; conditions: 4 h; for induction of DNA damage (γH2AX): parental H322 and cWEE1 control cells, AZD1775 1 μM or cisplatin 17 μM
Outline: (§1)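 H322 cells and H322-derived CRISPR-Cas9 clones were used: WEE1 knockouts made by targeting the exon 1/intron 1 splice site, plus a control clone with WEE1 intact. Cells were exposed for 4 h to 1 μM test compound or to cisplatin (14 μM in the H322/H1648 comparison; 17 μM in the parental/clone comparison). γH2AX and total H2AX were detected by immunoblot, tracking the ~16 kDa and mono-ubiquitinated ~25 kDa γH2AX bands.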

H322 cells [2] = experiment: Immunoblot analysis of PARP1 and caspase 3 cleavage; format: cell-based
PLK1 [3] = biological target: T1, PLK1 (Homo sapiens, UniProt P53350); experiment: i-AZD1775 affinity pulldown with AZD1775 competition, PLK1 immunoblot; format: binding; conditions: H322 whole cell lysates, 20 μM free AZD1775
SRC = SRC (Homo sapiens, UniProt P12931); experiment: In vitro kinase assay panel; format: biochemical; conditions: 100 nM or 1000 nM AZD1775
[4] = tested on: H322, A427, H1155 and H1648 NSCLC cells; experiment: Cell viability of NSCLC cell lines, 72 h treatment; format: cell-based; conditions: several NSCLC cell lines, single agent
LYN = LYN (Homo sapiens, UniProt P07948); experiment: In vitro kinase assay panel; format: biochemical; conditions: 100 nM or 1000 nM AZD1775
[5] = tested on: cWEE1-KO[18] and cWEE1-KO[19] H322 WEE1 knockout clones; experiment: CellTiterGlo viability of H322 WEE1 CRISPR-Cas9 knockout clones; format: cell-based; conditions: 72 h
[6] = tested on: cWEE1-KO[18] and cWEE1-KO[19] H322 WEE1 knockout clones; experiment: Immunoblot analysis of γH2AX in WEE1 CRISPR-Cas9 knockout clones; format: cell-based; conditions: 4 h, 1 μM AZD1775
Outline: as §1

PLK1 [7] = biological target: T1, PLK1; experiment: In vitro kinase assay; format: biochemical
PLK1 [8] = biological target: T1, PLK1; experiment: In vitro kinase assay panel; format: biochemical; conditions: 100 nM or 1000 nM AZD1775

T1 sequence (P53350 whole entry): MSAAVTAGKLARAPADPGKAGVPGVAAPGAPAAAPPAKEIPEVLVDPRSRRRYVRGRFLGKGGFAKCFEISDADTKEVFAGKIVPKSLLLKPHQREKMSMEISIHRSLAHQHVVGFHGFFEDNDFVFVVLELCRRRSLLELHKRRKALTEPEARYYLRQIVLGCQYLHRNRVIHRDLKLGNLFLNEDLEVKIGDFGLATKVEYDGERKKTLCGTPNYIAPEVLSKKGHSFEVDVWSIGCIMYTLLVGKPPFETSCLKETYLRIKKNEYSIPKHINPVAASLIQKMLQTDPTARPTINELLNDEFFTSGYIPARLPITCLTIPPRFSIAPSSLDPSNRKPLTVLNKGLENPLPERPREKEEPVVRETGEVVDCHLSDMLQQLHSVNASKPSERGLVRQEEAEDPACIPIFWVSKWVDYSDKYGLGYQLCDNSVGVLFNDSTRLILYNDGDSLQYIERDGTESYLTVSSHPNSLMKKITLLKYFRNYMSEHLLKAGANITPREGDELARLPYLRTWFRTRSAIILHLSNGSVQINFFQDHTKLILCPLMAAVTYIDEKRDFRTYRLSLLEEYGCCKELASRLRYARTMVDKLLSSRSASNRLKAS
LYN, sequence (P07948 whole entry): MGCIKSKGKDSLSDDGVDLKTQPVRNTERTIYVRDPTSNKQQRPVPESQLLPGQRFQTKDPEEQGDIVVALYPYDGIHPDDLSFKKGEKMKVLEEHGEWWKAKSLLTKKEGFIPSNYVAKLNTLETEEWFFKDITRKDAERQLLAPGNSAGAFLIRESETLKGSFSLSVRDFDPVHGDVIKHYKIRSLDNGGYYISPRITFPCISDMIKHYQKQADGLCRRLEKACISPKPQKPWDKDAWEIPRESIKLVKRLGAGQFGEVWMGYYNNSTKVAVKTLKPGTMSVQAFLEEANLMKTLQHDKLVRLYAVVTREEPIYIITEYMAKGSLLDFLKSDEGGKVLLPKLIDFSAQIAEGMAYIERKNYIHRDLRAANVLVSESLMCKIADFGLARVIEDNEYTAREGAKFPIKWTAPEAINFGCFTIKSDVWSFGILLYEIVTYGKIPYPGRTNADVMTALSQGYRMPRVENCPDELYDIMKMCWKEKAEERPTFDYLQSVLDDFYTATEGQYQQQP
SRC, sequence (P12931 whole entry): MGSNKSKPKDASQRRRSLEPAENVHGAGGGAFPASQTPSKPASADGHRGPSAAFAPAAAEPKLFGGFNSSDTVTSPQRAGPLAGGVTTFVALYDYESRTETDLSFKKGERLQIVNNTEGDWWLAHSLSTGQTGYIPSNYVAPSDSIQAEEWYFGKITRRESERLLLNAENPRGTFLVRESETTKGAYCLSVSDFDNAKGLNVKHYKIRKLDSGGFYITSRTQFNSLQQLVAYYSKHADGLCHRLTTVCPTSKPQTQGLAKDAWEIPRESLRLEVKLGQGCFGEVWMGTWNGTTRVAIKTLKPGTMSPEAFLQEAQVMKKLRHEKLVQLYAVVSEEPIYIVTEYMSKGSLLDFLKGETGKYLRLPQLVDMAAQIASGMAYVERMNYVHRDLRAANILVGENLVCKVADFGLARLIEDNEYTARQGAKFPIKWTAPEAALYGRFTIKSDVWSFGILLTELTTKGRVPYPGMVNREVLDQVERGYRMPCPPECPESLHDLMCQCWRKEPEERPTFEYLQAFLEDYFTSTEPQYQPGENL

| SMILES | induction of DNA damage (γH2AX) (H322 cells [1]) | apoptosis by PARP1 and caspase 3 cleavage (H322 cells [2]; H322 cells, 0.03 μM BI-2536 compared with 1 μM AZD1775) | PLK1 enrichment in i-AZD1775 pulldown on competition with AZD1775 (PLK1 [3]) | SRC inhibition (SRC) | phosphorylation of Serine 139 in histone H2AX (γH2AX) (H322 cells [1]; H322 cells, 1 μM AZD1775) | inhibition of viability, potency [4] | LYN inhibition (LYN) | sensitivity of WEE1-reconstituted clone cWEE1-KO[18](RC9) [5] | PARP1 and caspase-3 cleavage (apoptosis induction) (H322 cells [2]; H322 versus H1648 cells, 48 h) | γH2AX in WEE1 knockout clones [6] | IC50 (PLK1 [7]) | PLK1 inhibition (PLK1 [8]) |
| --- | --- | --- | --- | --- | --- | --- | --- | --- | --- | --- | --- | --- |
| N.N.[Cl][Pt][Cl] [cisplatin] | can induce DNA damage | – | – | – | – | – | – | – | – | – | – | – |
| CC[C@@H]1C(=O)N(C)c2cnc(Nc3ccc(C(=O)NC4CCN(C)CC4)cc3OC)nc2N1C1CCCC1 [BI-2536] | – | strongly induced apoptosis; also recorded: higher degree of apoptosis than 1 μM AZD1775 | – | – | – | – | – | – | – | – | – | – |
| C=CCn1c(=O)c2cnc(Nc3ccc(N4CCN(C)CC4)cc3)nc2n1-c1cccc(C(C)(C)O)n1 [AZD1775] | can induce DNA damage | – | completely abrogated its enrichment | potent AZD1775 targets | potently increased | sub- to low micromolar potency | potent AZD1775 targets | completely reversed the sensitizing effect | markedly more pronounced in H322 cells than in H1648 | further increased γH2AX | 22 to 34 nM | potent AZD1775 targets |
